In ChEMBL document CHEMBL1926621, “New potent 5-HT(2A) receptor ligands containing an N'-cyanopicolinamidine nucleus: Synthesis and in vitro pharmacological evaluation” (Eur J Med Chem, 2012):
pIC50, pKi: −log10 of the molar value.

Legend:
D(2) dopamine receptor = D(2) dopamine receptor (Rattus norvegicus, UniProt P61169); test: Displacement of [3H]spiperone from rat corpora striatum dopamine D2 receptor after 15 mins by liquid scintillation counting; details: read-out: Ki
In short: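 Corpora striata membranes in Tris-HCl buffer containing NaCl, KCl, CaCl2, MgCl2, ascorbic acid and pargyline. [3H]spiperone 0.4 nM final, 3 mg fresh tissue, incubated 15 min at 37 °C. GF/B filtration, scintillation counting. Six concentrations in triplicate. IC50 converted to Ki via Cheng-Prusoff.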

[1] = molecular target: 5-hydroxytryptamine receptor 2A (Rattus norvegicus, UniProt P14842); test: Displacement of [3H]ketanserin from Sprague-Dawley rat brain cortex serotonin 5-HT2A receptor after 15 mins by liquid scintillation counting; details: for pKi: read-out: Ki
In short: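 Male Sprague-Dawley rat frontal cortex membranes in 50 mM Tris-HCl, 0.5 mM EDTA, 10 mM MgCl2 pH 7.4, with 0.1% ascorbate and pargyline. 0.4 nM [3H]ketanserin, 5 mg wet tissue, 15 min at 37 °C. Filtered on PEI-soaked glass fibre. Six compound concentrations in triplicate. IC50 converted to Ki by Cheng-Prusoff.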

D(1A) dopamine receptor = D(1A) dopamine receptor (Rattus norvegicus, UniProt P18901); test: Displacement of [3H]SCH-23390 from rat corpora striatum dopamine D1 receptor after 15 mins by liquid scintillation counting; details: read-out: Ki
In short: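 Rat corpora striata homogenized in 50 mM Tris-HCl pH 7.7, spun twice at 50,000 g. Resuspended in Tris-HCl with NaCl, KCl, CaCl2, MgCl2, ascorbic acid and pargyline. 0.4 nM [3H]SCH-23390 final, 3 mg fresh tissue, 15 min at 37 °C. Nonspecific binding with piflutixol. Ki by Cheng-Prusoff from triplicate six-point curves.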

[2] = molecular target: T1, 5-hydroxytryptamine receptor 1A (Rattus norvegicus, UniProt P19327); test: Displacement of [3H]-8-OH-DPAT from Sprague-Dawley rat brain cortex serotonin 5-HT1A receptor after 30 mins by liquid scintillation counting; details: read-out: Ki
T1 sequence (P19327 whole entry): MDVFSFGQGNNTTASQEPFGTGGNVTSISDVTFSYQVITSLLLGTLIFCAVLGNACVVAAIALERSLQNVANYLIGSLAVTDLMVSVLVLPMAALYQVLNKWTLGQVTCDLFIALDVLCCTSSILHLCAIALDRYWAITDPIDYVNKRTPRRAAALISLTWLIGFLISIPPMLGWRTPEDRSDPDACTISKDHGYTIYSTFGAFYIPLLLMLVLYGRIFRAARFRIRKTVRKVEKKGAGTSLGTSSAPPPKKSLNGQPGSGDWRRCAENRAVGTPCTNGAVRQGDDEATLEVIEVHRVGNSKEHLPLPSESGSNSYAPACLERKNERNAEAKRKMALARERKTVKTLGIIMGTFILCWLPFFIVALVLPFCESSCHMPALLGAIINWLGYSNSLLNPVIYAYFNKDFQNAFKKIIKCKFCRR
In short: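 Male Sprague-Dawley rat (180-220 g) cerebral cortex homogenized in 50 mM Tris-HCl pH 7.7, spun 50,000 g. [3H]-8-OH-DPAT 0.1 nM final, 30 min at 37 °C, GF/B filtration. Test compounds in ethanol or 5% DMSO, six concentrations in triplicate. IC50 by curve fitting, Ki by Cheng-Prusoff using Scatchard-derived KD.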

[3] = molecular target: T2, 5-hydroxytryptamine receptor 2C (Rattus norvegicus, UniProt P08909); test: Displacement of [3H]mesulergine from Sprague-Dawley rat brain cortex serotonin 5-HT2C receptor after 15 mins by liquid scintillation counting in presence of 5-HT2A blocker, spiperone; details: for pKi: read-out: Ki
T2 sequence (P08909 whole entry): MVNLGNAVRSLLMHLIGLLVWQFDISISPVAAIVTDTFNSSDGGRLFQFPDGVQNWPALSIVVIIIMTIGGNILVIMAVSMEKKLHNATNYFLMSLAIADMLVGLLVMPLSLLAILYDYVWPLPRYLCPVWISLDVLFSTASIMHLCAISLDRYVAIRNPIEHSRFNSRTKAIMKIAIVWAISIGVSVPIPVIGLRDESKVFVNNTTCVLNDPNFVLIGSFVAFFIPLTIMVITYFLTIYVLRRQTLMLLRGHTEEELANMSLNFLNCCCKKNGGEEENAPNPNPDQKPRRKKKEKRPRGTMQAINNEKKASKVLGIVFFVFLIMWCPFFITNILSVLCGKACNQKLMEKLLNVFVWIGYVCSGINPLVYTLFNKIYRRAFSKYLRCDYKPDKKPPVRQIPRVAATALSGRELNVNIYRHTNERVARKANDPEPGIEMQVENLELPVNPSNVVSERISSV
In short: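 Male Sprague-Dawley rat frontal cortex membranes (Tris-HCl/EDTA/MgCl2 pH 7.4, ascorbate, pargyline). 100 nM spiperone in all tubes to block 5-HT2A sites. Mianserin defined nonspecific binding. 15 min at 37 °C, PEI-soaked glass fibre filtration. Six compound concentrations in triplicate. Ki by Cheng-Prusoff.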

D(2) dopamine receptor, sequence (P61169 whole entry): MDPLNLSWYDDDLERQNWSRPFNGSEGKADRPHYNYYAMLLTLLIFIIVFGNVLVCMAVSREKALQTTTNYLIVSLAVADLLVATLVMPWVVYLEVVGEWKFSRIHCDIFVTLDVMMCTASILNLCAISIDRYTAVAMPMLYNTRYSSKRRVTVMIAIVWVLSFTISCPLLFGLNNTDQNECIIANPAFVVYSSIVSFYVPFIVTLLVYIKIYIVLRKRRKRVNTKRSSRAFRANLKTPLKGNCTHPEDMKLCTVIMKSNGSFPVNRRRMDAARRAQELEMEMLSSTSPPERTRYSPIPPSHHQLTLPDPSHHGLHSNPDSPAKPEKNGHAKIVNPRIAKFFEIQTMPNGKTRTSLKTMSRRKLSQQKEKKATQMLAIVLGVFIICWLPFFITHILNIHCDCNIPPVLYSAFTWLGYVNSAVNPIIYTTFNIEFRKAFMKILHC
D(1A) dopamine receptor, sequence (P18901 whole entry): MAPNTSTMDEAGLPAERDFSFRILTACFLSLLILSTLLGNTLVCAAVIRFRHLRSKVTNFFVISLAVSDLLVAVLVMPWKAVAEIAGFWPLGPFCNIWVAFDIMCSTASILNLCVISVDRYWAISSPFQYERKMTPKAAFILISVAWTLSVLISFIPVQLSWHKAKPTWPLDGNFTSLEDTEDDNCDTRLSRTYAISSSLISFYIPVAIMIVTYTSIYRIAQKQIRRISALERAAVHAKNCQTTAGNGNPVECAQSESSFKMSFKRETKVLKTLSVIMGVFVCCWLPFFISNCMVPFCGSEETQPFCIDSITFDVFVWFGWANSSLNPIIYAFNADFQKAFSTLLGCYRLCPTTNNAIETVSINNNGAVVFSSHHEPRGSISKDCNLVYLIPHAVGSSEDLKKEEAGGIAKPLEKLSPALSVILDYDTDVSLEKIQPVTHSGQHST
5-hydroxytryptamine receptor 2A, sequence (P14842 whole entry): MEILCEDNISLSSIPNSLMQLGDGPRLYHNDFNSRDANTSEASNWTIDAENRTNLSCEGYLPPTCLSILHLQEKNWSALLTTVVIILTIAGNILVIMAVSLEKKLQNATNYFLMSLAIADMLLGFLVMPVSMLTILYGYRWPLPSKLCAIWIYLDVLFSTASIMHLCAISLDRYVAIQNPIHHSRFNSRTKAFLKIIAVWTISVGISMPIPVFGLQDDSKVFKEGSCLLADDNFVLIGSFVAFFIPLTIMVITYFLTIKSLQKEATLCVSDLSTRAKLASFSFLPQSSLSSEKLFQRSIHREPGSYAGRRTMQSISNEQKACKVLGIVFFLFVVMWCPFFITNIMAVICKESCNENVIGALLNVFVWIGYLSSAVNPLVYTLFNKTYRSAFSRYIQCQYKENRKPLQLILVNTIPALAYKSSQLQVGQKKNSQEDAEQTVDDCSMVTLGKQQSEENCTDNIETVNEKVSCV

| pKi (D(2) dopamine receptor) | pKi [1] | pKi (D(1A) dopamine receptor) | pKi [2] | pKi [3] | pIC50 [1] | Ki [3] | Compound |
| --- | --- | --- | --- | --- | --- | --- | --- |
| < 5.00 | 8.95 | < 5.00 | 7.51 | < 5.00 | – | – | N#C/N=C(\NCCCN1CCN(c2ccccn2)CC1)c1ccccn1 |
| < 5.00 | 10.79 | < 5.00 | 5.51 | 7.65 | 10.66 | – | N#C/N=C(\NCCCN1CCN(c2ncccn2)CC1)c1ccccn1 |
| 7.08 | 12.11 | < 5.00 | 8.88 | 8.74 | 11.98 | – | N#C/N=C(\NCCCN1CCN(c2cccc(C(F)(F)F)c2)CC1)c1ccccn1 |
| < 5.00 | 5.56 | 7.28 | 7.76 | – | – | Not Active | CCOc1ccccc1N1CCN(CCCN/C(=N\C#N)c2ccccn2)CC1 |
| < 5.00 | 11.80 | < 5.00 | 8.33 | 8.79 | 11.67 | – | COc1ccccc1N1CCN(CCCN/C(=N\C#N)c2ccccn2)CC1 |
| < 5.00 | 9.06 | < 5.00 | 7.52 | 7.53 | – | – | Cc1cccc(N2CCN(CCCN/C(=N\C#N)c3ccccn3)CC2)c1C |
